Compounds with a hit are over-represented: about 0.73% of the library has one in this group of screens.
Keap1 Nrf2 FP = disrupts human Keap1 binding to Nrf2 peptide; Q14145; Keap1 Kelch-Nrf2 peptide fluorescence polarization, 1536-well; inhibition, % at 9.4 µM; 340,000 tested, 0.15% active; in the data active means inhibition above about 12%;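 further: human Keap1 Kelch domain with fluorescein labeled Nrf2 9mer peptide probe; 0% = neutral control wells and 100% = peptide positive control; higher means more block of Keap1 binding to Nrf2 peptide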
DDE Tn7 FP inh = inhibitors of Tn7 peptide binding to human fibrin DD(E). FP displacement of FITC-Tn7 peptide from fibrin DD(E); 0% = median of compound wells per plate. inhibition, % at 8.3 µM. 370,000 tested, 0.13% active. AID 720508;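 active means inhibition above the mean of compounds falling within the control limits plus 3 SD of them, cut at about 14% in these data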;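 further: 0% = plate median of compound wells and 100% = 10 µM Aha-Tn7 peptide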
Target sequence (P02675 whole entry, looked up): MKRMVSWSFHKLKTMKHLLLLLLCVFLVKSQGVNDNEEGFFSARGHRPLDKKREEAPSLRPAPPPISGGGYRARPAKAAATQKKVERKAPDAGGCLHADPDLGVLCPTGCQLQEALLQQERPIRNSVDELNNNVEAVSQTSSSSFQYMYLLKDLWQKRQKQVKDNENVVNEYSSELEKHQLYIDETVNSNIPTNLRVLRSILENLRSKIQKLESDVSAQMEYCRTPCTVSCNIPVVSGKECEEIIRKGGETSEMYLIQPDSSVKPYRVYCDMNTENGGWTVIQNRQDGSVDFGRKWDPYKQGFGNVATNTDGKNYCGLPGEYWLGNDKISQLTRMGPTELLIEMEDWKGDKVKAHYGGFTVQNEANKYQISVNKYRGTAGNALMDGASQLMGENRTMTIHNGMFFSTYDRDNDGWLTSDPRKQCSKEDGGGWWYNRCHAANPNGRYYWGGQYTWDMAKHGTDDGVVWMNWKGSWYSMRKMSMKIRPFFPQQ
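System: human fibrin DD(E); quantity: Fibrin-DD(E) at 2 µM final; also added: fluorescent Tn7 probe at 0.1 µM; compound dosing: single nominal test concentration of 8.3 µM per compound; schedule: 10 min preincubation, 3 h with tracer, room temperature; detection: fluorescence polarization of the labelled Tn7 tracer; repeats: one replicate per compound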
Cardiac RTF inh = cardiac RTF calcium desensitization; P19429+P45379; IANBD-labeled cardiac RTF, Ca2+ fluorescence; inhibition, % at 7.15 µM; 340,000 tested, 0.12% active; AID 493244;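 active means inhibition above the mean inhibition of all tested compounds plus 3 SD, cut at about 17% in these data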;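 further: assay run at fixed EC70 calcium of 1.6 mM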
DDE Tn6 FP inh = inhibitors of Tn6 peptide binding to human fibrin DD(E). 370,000 tested, 0.21% active. Fibrin DD(E) TRITC-Tn6 fluorescence polarization displacement. P02675. inhibition, % at 8.3 µM;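 active means inhibition above a per-campaign cutoff: mean of compounds within control limits plus 3 SD, cut at about 15% in these data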;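 further: 0% = median of all compound wells on the plate and 100% = blocking peptide control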
cardiac RTF act = increases calcium sensitivity of human cardiac regulated thin filaments; 340,000 tested, 0.24% active; activation, % at 7.2 µM; IANBD-labeled TnC RTF fluorescence at EC20 calcium; 0% EC20 calcium, 100% full calcium; P19429+P45379;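 active means activation above the mean over all tested compounds plus 3 SD, cut at about 30% in these data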;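 further: rise in fluorescence read as greater calcium sensitivity of cardiac thin filaments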
LANA DNA inh = inhibitors of KSHV LANA C-terminal domain DNA binding. MBP-C-LANA/FAM-LBS DNA binding, fluorescence polarization. inhibition, % at 9 µM. 340,000 tested, 0.078% active;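 active means highest replicate inhibition at or above 60% at 9 µM, even if other replicates fall short; inactive means all replicates below 60% inhibition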;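 further: 0% = neutral control wells and 100% = 4 µM acridine orange control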
The depositor's hits bear a star; i = inactive; · = no result given; + = active, no number.

SMILES	Keap1 Nrf2 FP	DDE Tn7 FP inh	Cardiac RTF inh	DDE Tn6 FP inh	cardiac RTF act	LANA DNA inh
CC1CN(C(=O)CSc2nc(N)c(NC(=O)c3ccc(C(F)(F)F)cc3)c(=O)[nH]2)CC(C)O1 (centres undefined)	·	2.3	·	1.6	·	·
N=C1/C(=C\c2coc3ccccc3c2=O)C(=O)N=C2SC(c3ccncc3)=NN12	-62.2	-6.6	-170.6	-21.6	91.6*	-24.2
CCC12OC(=N)C(C#N)(C1C)C(C#N)(C#N)C(c1ccccc1)O2 (centres undefined)	-0.2	6.0	-7.9	6.6	16.6	2.7
Cn1c2c(c(=O)n(C)c1=O)C(C(F)(F)F)(C(F)(F)F)N=C(CCC1CCCCC1)N2	-0.9	-8.6	-2.3	-2.6	45.0*	-1.4
Cn1cc(/C=C/c2cc[n+](C)cc2)c2cc(F)ccc21	-192.2	·	-382.9	·	317.4*	-13.7
CN(C)c1ccc(/C=C/C(=O)c2ccc3c(c2)OCO3)cc1	-113.3	-30.0	-104.1	4.8	91.8*	3.4
COc1ccc(C(=O)/C=C/c2ccc(N(C)C)cc2)c(OC)c1	-59.9	-30.8	-132.8	-7.8	80.6*	-8.1
COCC(=O)N1CCC(C(=O)NCC2COc3ccccc3O2)CC1 (centres undefined)	·	-4.5	·	4.1	·	·
CC(C)NC(=O)c1sc2nc(-c3cccs3)cc(-c3cccs3)c2c1N	·	-3.2	·	1.2	·	·
CCOC(=O)C1=C(C(=O)OCC)C2N(Cc3ccc(Br)cc3)c3ccccc3[C@@]23C[C@@H](C(=O)OC)N(S(=O)(=O)c2cccs2)C3=N1 (some centres undefined)	·	4.0	·	-1.7	·	·
CN1/C(=C\C=C2/SC(=S)N(CC(=O)O)C2=O)C(C)(C)c2ccccc21	-400.4	-70.2	i	-19.1	772.7*	-94.7
O=C(CSc1nnc(-c2ccccc2)n1-c1ccccc1)NN=C/C=C\c1ccccc1[N+](=O)[O-]	·	-0.1	·	-7.2	·	·
Cc1cc2c(=Cc3ccc(N(C)C)cc3)c3ccccc3n2[n+]1C	-40.3	-6.5	-3.1	-16.9	-0.4	-75.4
Cc1ccc(NC(=O)c2ccc(CS(=O)(=O)Cc3ccccc3C)o2)cc1C	·	0.6	·	-1.2	·	·
Cc1ccnc(SCC(=O)c2cc3ccccc3o2)n1	2.4	-3.6	-1.5	-3.4	-0.3	74.2*
CC[C@@H](CCCc1ccc(F)cc1)CN(Cc1ccc(OC)cc1)S(=O)(=O)c1ccc(C)cc1	·	-4.6	·	-0.7	·	·
C/C(=N\NC(=O)c1cc2c(s1)CCC(C)C2)c1ccc[nH]1 (centres undefined)	-145.4	3.5	-29.2	6.2	36.9*	29.1
CCCOc1ccc(N)cc1N	0.8	2.5	-46.8	-6.6	32.5*	2.9
CCOc1ccc(S(=O)(=O)Nc2cc(NS(=O)(=O)c3ccc(OCC)cc3)cc(C(=O)O)c2)cc1	22.0*	1.4	-0.7	5.7	-2.7	3.9
COc1ccc(C(=O)c2sc3nc(C)cc(-c4cccs4)c3c2N)cc1	-2.4	0.4	-46.6	-6.9	67.7*	4.5
Cc1ccc2ccccc2c1C(O)c1ncc(-c2ccccc2Cl)[nH]1 (centres undefined)	·	-2.2	·	-8.4	·	·
CC1=C(O)C(=O)C(C2=C(O)C(=O)C(C)=C(O)C2=O)=C(O)C1=O	-1.8	-3.1	7.8	5.3	-4.7	61.4*
CCN(c1cccc(C)c1)C(C(=O)Nc1ccc(OC)cc1)c1cc2c(cc1[N+](=O)[O-])OCO2 (centres undefined)	-1.0	-2.4	-5.4	-1.1	-12.6	0.2
Cc1ccc2c(c1)c(/C=C/c1cc[n+](C)cc1)c(C)n2C	-238.9	-87.5	-286.0	-2.3	241.1*	-68.0
C=CCN1C(=O)/C(=C\C=C2\N(C)c3ccccc3C2(C)C)SC1=S	-14.3	-1.1	-31.2	4.8	51.0*	-1.7
SMILES	Keap1 Nrf2 FP	DDE Tn7 FP inh	Cardiac RTF inh	DDE Tn6 FP inh	cardiac RTF act	LANA DNA inh
CCN1/C(=C/c2ccc3cc(C)ccc3[n+]2CC)Sc2cc(C)c(C)cc21	-6.2	-12.8	-193.2	2.2	36.4*	-39.1
CC(C)CC1C(C#N)=C(N)SC(N)=C1C#N	-82.3	8.6	-36.8	8.4	41.8*	-10.6
O=C(Nc1ccc2c(c1)OCO2)OC1CCC12CCCCC2 (centres undefined)	·	4.5	·	6.5	·	·
Cc1cccc(C)c1NC(=O)C1(C)CN(S(C)(=O)=O)CC(=O)N1Cc1ccc2c(c1)OCO2 (centres undefined)	·	3.4	·	-12.2	·	·
COc1cc2c(cc1[N+](=O)[O-])-c1ccccc1C2	0.6	0.7	-65.5	-2.2	125.5*	0.0
CCC(=O)OCCCN1CCC2(CCCCC2)C1=O	·	-7.4	·	1.3	·	·
